High-throughput results (PubChem BioAssay)
NR2E3 ag-1 = activates human NR2E3 receptor. Q9Y5X4. CHO-S Gal4-NCOR/VP16-NR2E3 two-hybrid, luciferase. inhibition of corepressor binding, % at 3.98 µM. 360,000 tested, 0.35% active;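 active = inhibition above the mean of all tested compounds plus 3 SD, cut at about 70% in these data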;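 also: 0% = DMSO with NR2E3 transfected cells and 100% = cells lacking NR2E3 construct; higher means lower luciferase signal from less NR2E3 corepressor binding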
Target sequence (Q9Y5X4 whole entry, looked up, the tested form may be a part): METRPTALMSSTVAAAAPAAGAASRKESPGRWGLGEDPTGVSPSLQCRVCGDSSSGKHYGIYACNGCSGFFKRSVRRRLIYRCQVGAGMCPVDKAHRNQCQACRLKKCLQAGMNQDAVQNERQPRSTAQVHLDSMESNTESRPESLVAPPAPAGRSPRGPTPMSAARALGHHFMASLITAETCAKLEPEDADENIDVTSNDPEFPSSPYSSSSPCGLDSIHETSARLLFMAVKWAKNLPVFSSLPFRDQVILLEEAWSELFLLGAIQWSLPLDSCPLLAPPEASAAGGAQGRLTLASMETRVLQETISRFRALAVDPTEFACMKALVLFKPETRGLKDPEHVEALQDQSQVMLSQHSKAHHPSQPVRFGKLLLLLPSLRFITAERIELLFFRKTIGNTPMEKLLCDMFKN
697 NFkB inh = inhibitors of the PMA/ionomycin-induced NF-kB reporter in 697 B cells. 697 B-cell NF-kB luciferase reporter, 16 h. 330,000 tested, 0.33% active. inhibition, % at 4 µM; in the data active = inhibition above about 35%
Jurkat NFkB inh = lowers PMA/ionomycin-induced NF-kB signal in Jurkat cells; AID 435003; inhibition, % at 4 µM; 330,000 tested, 0.53% active; PMA/ionomycin-induced NF-kB luciferase reporter, luminescence; in the data active = inhibition above about 50%
miR122 inh = blocks miR-122 activity in Huh7 sensor cells; Huh7 miR-122 Renilla luciferase sensor, 48 h; neutral wells = 0, positive control = 100; activation (reporter increase), % at 12.5 µM; 340,000 tested, 0.3% active;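 active = mean replicate activation score at least 90 and every replicate individually at or above 90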;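 also: higher luciferase means less miR-122 activity so hits act as miR-122 inhibitors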
FGF22 binding = FGF22 (human) thermal shift binding | Q9HCT0 | recombinant FGF22 thermal shift, SYPRO orange fluorescence; percent of sucrose octasulfate shift, DMSO zero | activity (Tm shift, normalised), % at 9.99 µM | 340,000 tested, 1.5% active;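 active = mean Tm shift, scaled 0 neutral to 100 positive control, at about 1.3% or above, every replicate too, limit read from the data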
Target sequence (Q9HCT0 whole entry, looked up): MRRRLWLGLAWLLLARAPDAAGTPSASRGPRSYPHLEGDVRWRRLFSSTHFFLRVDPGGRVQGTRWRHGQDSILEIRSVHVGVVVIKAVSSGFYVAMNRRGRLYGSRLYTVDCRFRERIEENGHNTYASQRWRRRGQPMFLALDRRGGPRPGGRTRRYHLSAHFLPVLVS
NR2E3 ag-2 = NR2E3 (human) agonism; GST-NR2E3/biotin-RetCOR TR-FRET, 1536-well; inhibition of corepressor binding, % at 4.78 µM; 320,000 tested, 0.12% active;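 active = percent inhibition above the cutoff of mean plus 3 SD of all tested compounds, set per screening campaign, cut at about 20% in these data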;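 also: 0% = DMSO wells and 100% = biotin wells as full block of FRET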
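Material: NR2E3–RetCOR corepressor complex / Amount: 1.35 nM GST-NR2E3 / Medium: Tris pH 7.5 / Compound: single nominal compound dose of 4.8 µM / Incubation: 5 h at 4 °C / Technique: TR-FRET, Eu(K)-anti-GST donor, streptavidin-D2 acceptor, ex 340, em 617/671 nm / Read-out basis: percent loss of FRET ratio relative to control wells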
Numbers without * were called inactive; [ ] = remark or other dose. Sampled rows, rich in hits. Any-hit rate of the full collection: about 2.2%.

What do the screens show for `OCCC1CN(Cc2nc(-c3ccccc3)cs2)CCN1Cc1ccc(F)cc1` (stereo not given)?
NR2E3 ag-1: 0; 697 NFkB inh: -9; Jurkat NFkB inh: 1; FGF22 binding: 43*; NR2E3 ag-2: 2

Results for CCOC(=O)CNC(=O)CSc1nnc(NC(=O)c2ccccc2Cl)s1 ?
NR2E3 ag-1: 8; 697 NFkB inh: 7; Jurkat NFkB inh: 2; miR122 inh: -1; FGF22 binding: 43*; NR2E3 ag-2: 1

Results for CCNC(=O)C1(C)CCCN(C(=O)c2ccccc2Br)C1 (stereo not given) ?
NR2E3 ag-1: -29; miR122 inh: -3; FGF22 binding: 43*

How did CCOC(=O)C1CCN(C(=O)c2ccc3c(=O)n4nc(Nc5cc(C)ccc5C)sc4nc3c2)CC1 do in these assays?
NR2E3 ag-1: -16; 697 NFkB inh: -26; Jurkat NFkB inh: -17; FGF22 binding: 0; NR2E3 ag-2: 1

What do the screens show for `C[C@@H]1CN([C@H](C)CO)C(=O)c2cccc(NC(=O)NC3CCCCC3)c2O[C@H]1CN(C)Cc1ccc(Cl)c(Cl)c1`?
miR122 inh: 118*[16.7 µM]; FGF22 binding: 0

Results for Cc1cc(NC(=O)COC(=O)c2ccc(S(=O)(=O)N3CCCC3)cc2)no1 ?
NR2E3 ag-1: 0; 697 NFkB inh: 8; Jurkat NFkB inh: 6; miR122 inh: 0; FGF22 binding: 0; NR2E3 ag-2: 0

Results for O=C(COC(=O)c1ccc(S(=O)(=O)Nc2ccccc2)cc1)NCCC1=CCCCC1 ?
NR2E3 ag-1: 6; 697 NFkB inh: -18; Jurkat NFkB inh: 0; FGF22 binding: 44*; NR2E3 ag-2: 1

What do the screens show for `COc1ccc(C(c2c(C)n(C)n(-c3ccccc3)c2=O)c2c(C)n(C)n(-c3ccccc3)c2=O)cc1OC`?
NR2E3 ag-1: -19; 697 NFkB inh: -12; Jurkat NFkB inh: 11; miR122 inh: 0; FGF22 binding: 0; NR2E3 ag-2: 0

How did Cc1ccc(C)c(C2C(=O)c3ccccc3C2=O)c1 do in these assays?
NR2E3 ag-1: -26; 697 NFkB inh: 2; Jurkat NFkB inh: -9; miR122 inh: -1; FGF22 binding: 0; NR2E3 ag-2: -1

How did COc1ccccc1-c1nnc(-c2ccc(C)cc2)o1 do in these assays?
NR2E3 ag-1: -106; 697 NFkB inh: -143; Jurkat NFkB inh: -81; miR122 inh: 0; FGF22 binding: 0; NR2E3 ag-2: 2

How did C[C@@H]1CN([C@@H](C)CO)C(=O)CCCn2cc(nn2)CO[C@@H]1CN(C)C(=O)Nc1ccc(N2CCCCC2)cc1 do in these assays?
miR122 inh: -5[16.7 µM]; FGF22 binding: 0

How did C=C1C(=O)O[C@H]2[C@H]1[C@H](OC(=O)/C(C)=C\C)C[C@]1(CO1)[C@@H]1[C@H](OC(C)=O)C=C(C)[C@]21O do in these assays?
NR2E3 ag-1: -16; FGF22 binding: 0

What do the screens show for `COC(=O)c1cc(Cl)c(NC(=O)C(C)C)cc1OC`?
NR2E3 ag-1: -12; 697 NFkB inh: -9; Jurkat NFkB inh: 0; FGF22 binding: 0; NR2E3 ag-2: -6

Results for COC(=O)Nc1nc(-c2ccccc2)c(C(=O)c2ccc(Cl)cc2)s1 ?
NR2E3 ag-1: -14; 697 NFkB inh: 5; Jurkat NFkB inh: 30; miR122 inh: 69; NR2E3 ag-2: 1

What do the screens show for `CCS(=O)(=O)N1Cc2ccccc2CC1C(=O)NCC12CC3CC(CC(C3)C1)C2` (stereo not given)?
NR2E3 ag-1: 9; 697 NFkB inh: 6; Jurkat NFkB inh: 4; miR122 inh: 256*; NR2E3 ag-2: -1

What do the screens show for `C[C@@H]1CN([C@@H](C)CO)S(=O)(=O)c2ccc(C#Cc3ccncc3)cc2O[C@@H]1CN(C)C`?
miR122 inh: -5[16.7 µM]; FGF22 binding: 0

How did O=C(CN1C(=O)CCC1=O)Nc1nc(-c2ccc3ccccc3c2)cs1 do in these assays?
NR2E3 ag-1: -54; 697 NFkB inh: -41; Jurkat NFkB inh: -21; FGF22 binding: 44*; NR2E3 ag-2: 2

What do the screens show for `Cc1ccc(S(=O)(=O)N[C@H]2CC[C@@H](CC(=O)N3CCc4ccccc4C3)O[C@@H]2CO)cc1`?
miR122 inh: -4[16.7 µM]; FGF22 binding: 0

How did CCCn1c(SCC(=O)N2CCCCC2)nnc1-c1ccccn1 do in these assays?
697 NFkB inh: -12; Jurkat NFkB inh: -4; FGF22 binding: 44*; NR2E3 ag-2: 1

Results for CSc1nc2ccc(NC(=O)C3=NNC(=O)CC3)cc2s1 ?
NR2E3 ag-1: -17; 697 NFkB inh: 7; Jurkat NFkB inh: -22; FGF22 binding: 43*; NR2E3 ag-2: 0

How did O=C(CCC(=O)N1CCN(S(=O)(=O)c2ccc(Cl)cc2)CC1)Nc1ccc(Cl)cc1Cl do in these assays?
NR2E3 ag-1: -12; 697 NFkB inh: 6; Jurkat NFkB inh: -2; miR122 inh: 1; FGF22 binding: 43*; NR2E3 ag-2: 3

Results for Cn1nc(SCc2ccccc2)c(=O)[nH]c1=O ?
NR2E3 ag-1: -1; miR122 inh: -4; FGF22 binding: 43*

What do the screens show for `COc1ccc2c(c1OC)C(=O)N1N=C(c3ccc(F)cc3)CC21` (stereo not given)?
NR2E3 ag-1: 4; 697 NFkB inh: 5; Jurkat NFkB inh: 2; miR122 inh: -18; FGF22 binding: 44*; NR2E3 ag-2: 4

What do the screens show for `C[C@H](CO)N1C[C@H](C)[C@@H](CN(C)Cc2ccc(C(=O)Nc3ccccc3N)cc2)OCc2cnnn2CCCC1=O`?
miR122 inh: 2[16.7 µM]; FGF22 binding: 0

What do the screens show for `CSc1nsc2nc(=O)c(/C=C3\C=Nc4ccccc43)c(N)n12`?
NR2E3 ag-1: -78; 697 NFkB inh: 0; Jurkat NFkB inh: -1; miR122 inh: -2; FGF22 binding: 1.5*; NR2E3 ag-2: 2

How did COC(=O)[C@@]12C[C@@H](CC(=O)NCc3cccc4ccccc34)C(=O)N(Cc3cccc4ccccc34)C1=CCC(C)(C)C2 do in these assays?
FGF22 binding: 0

Results for CC(C)[C@H](CN(N=O)[C@@H](Cc1ccccc1)CN(C)N=O)N(CCc1ccccc1)N=O ?
NR2E3 ag-1: -6; 697 NFkB inh: 12; Jurkat NFkB inh: 7; miR122 inh: -1; FGF22 binding: 0; NR2E3 ag-2: -3

Results for C[C@H](CO)N1C[C@H](C)[C@H](CN(C)Cc2ccccc2)Oc2ncc(C#CCN(C)C)cc2C1=O ?
miR122 inh: -9[16.7 µM]; FGF22 binding: 0

What do the screens show for `CCOc1ccc(C(C)C)cc1S(=O)(=O)N1CCOCC1`?
NR2E3 ag-1: -30; 697 NFkB inh: 6; Jurkat NFkB inh: -2; FGF22 binding: 43*; NR2E3 ag-2: 3

How did CC(C)CCN1CCN(CC(c2ccccc2)c2ccccc2)CC1CCO (stereo not given) do in these assays?
NR2E3 ag-1: -3; 697 NFkB inh: -6; Jurkat NFkB inh: 17; miR122 inh: 12; FGF22 binding: 43*; NR2E3 ag-2: -1
